According to ChEMBL document CHEMBL1133181, “A novel approach for the virtual screening and rational design of anticancer compounds” (J Med Chem, 2000):
Converted amounts (≈) assume the structure as drawn.

Experiments:
[1] = Antitumor activity to reduce proliferation of human T-lymphocyte CEM/0 cells by 50%; type: functional, cell-based
Procedure, shortened: (§1)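 CEM or Molt4/C8 cells were seeded into 96-well wells with test compound and grown for 72 h at 37 °C in a humidified, CO2-controlled atmosphere. Cells were then counted with a Coulter counter. IC50 is the compound concentration that reduced the number of living cells by 50%.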

[2] = Antitumor activity to reduce proliferation of human T-lymphocyte Molt4/C8 cells by 50%; type: functional, cell-based; conditions: molt-4; procedure, shortened: as §1
[3] = tested on: L1210; assay: Antitumor activity to reduce proliferation of murine leukemia L1210/0 cells by 50%; type: functional, cell-based, Mus musculus
Procedure, shortened: (§2)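 L1210 murine leukemia cells were incubated in 96-well microtiter wells with test compound for 48 h at 37 °C under humidified, CO2-controlled conditions. Cell numbers were then counted with a Coulter counter. IC50 was taken as the concentration giving a 50% reduction in living cell count.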

[4] = Concentration required to reduce proliferation of human T-lymphocyte CEM/0 cells by 50%; type: functional, cell-based; procedure, shortened: as §1
[5] = Concentration required to reduce proliferation of human T-lymphocyte Molt4/C8 cells by 50%; type: functional, cell-based; conditions: molt-4; procedure, shortened: as §1
[6] = tested on: L1210; assay: Concentration required to reduce proliferation of murine leukemia L1210/0 cells by 50%; type: functional, cell-based, Mus musculus; procedure, shortened: as §2

SMILES	IC50 [3]	IC50 [6]	IC50 [1]	IC50 [2]	IC50 [4]	IC50 [5]
OCC1CCCC1n1cnc2c(Cl)ncnc21 (cis isomer)	62.8 µg/mL (≈ 249 µM)	–	61 µg/mL (≈ 241 µM)	49.9 µg/mL (≈ 197 µM)	–	–
Nc1ncnc2c1ncn2C1CCCC1CO (cis isomer)	> 200 µg/mL	–	> 200 µg/mL	–	–	–
OCC1CCCC1Cn1cnc2c(Cl)ncnc21 (cis isomer)	14 µg/mL (≈ 52.5 µM)	–	16 µg/mL (≈ 60 µM)	6.54 µg/mL (≈ 24.5 µM)	–	–
O=c1[nH]c(=O)n(C2CCCC2CO)cc1I (stereo in doubt; 4a)	52.3 µg/mL (≈ 156 µM)	–	57.4 µg/mL (≈ 171 µM)	77.4 µg/mL (≈ 230 µM)	–	–
Nc1ncnc2c1ncn2CC1CCCC1CO (stereo in doubt; 7c)	102 µg/mL (≈ 412 µM)	–	108 µg/mL (≈ 437 µM)	100 µg/mL (≈ 404 µM)	–	–
OCC1CCCC1n1cnc2c(Cl)ncnc21 (trans isomer)	56.1 µg/mL (≈ 222 µM)	–	19 µg/mL (≈ 75.2 µM)	39.2 µg/mL (≈ 155 µM)	–	–
OCC1CCCC1Cn1cnc2c(Cl)ncnc21 (trans isomer)	48.7 µg/mL (≈ 183 µM)	–	15 µg/mL (≈ 56.2 µM)	22.3 µg/mL (≈ 83.6 µM)	–	–

Further lines, with some results ahead:

IC50 [3]	IC50 [6]	SMILES	IC50 [1]	IC50 [2]	IC50 [4]	IC50 [5]
> 200 µg/mL	–	O=c1ccn(CC2CCCC2CO)c(=O)[nH]1 (configuration not stated)	> 200 µg/mL	> 200 µg/mL	–	–
–	> 200 µg/mL	OCC1CCCC1Cn1cnc2c(O)ncnc21 (cis isomer)	–	–	> 200 µg/mL	> 200 µg/mL
71.1 µg/mL (≈ 203 µM)	–	O=c1[nH]c(=O)n(CC2CCCC2CO)cc1I (cis isomer)	117 µg/mL (≈ 334 µM)	108 µg/mL (≈ 308 µM)	–	–
–	> 200 µg/mL	OCC1CCCC1n1cnc2c(O)ncnc21 (trans isomer)	–	–	> 200 µg/mL	> 200 µg/mL
65.8 µg/mL (≈ 188 µM)	–	O=c1[nH]c(=O)n(CC2CCCC2CO)cc1I (trans isomer)	131 µg/mL (≈ 374 µM)	158 µg/mL (≈ 451 µM)	–	–
> 200 µg/mL	–	O=c1ccn(C2CCCC2CO)c(=O)[nH]1 (trans isomer)	> 200 µg/mL	> 200 µg/mL	–	–
179 µg/mL (≈ 767 µM)	–	Nc1ncnc2c1ncn2C1CCCC1CO (trans isomer)	180 µg/mL (≈ 772 µM)	> 200 µg/mL	–	–
> 200 µg/mL	–	O=c1[nH]c(=O)n(C2CCCC2CO)cc1I (trans isomer)	> 200 µg/mL	> 200 µg/mL	–	–
> 200 µg/mL	–	Nc1ncnc2c1ncn2CC1CCCC1CO (trans isomer)	> 200 µg/mL	> 200 µg/mL	–	–
